Laboratory results as given in ChEMBL document CHEMBL4020844, “Regio- and Stereospecific Synthesis of Oridonin D-Ring Aziridinated Analogues for the Treatment of Triple-Negative Breast Cancer via Mediated Irreversible Covalent Warheads” (J Med Chem, 2018).
pIC50: −log10 of the molar value. The source made the active and inactive calls. No cut-off for these calls is given here.

How the values were obtained:
MDA-MB-231 [1] = experiment: Antitumor activity against human MDA-MB-231 cells xenografted in nude mouse assessed as tumor growth inhibition at 10 to 15 mg/kg, ip daily for 10 days; type: functional, organism-based
Summary of the method: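 Orthotopic model: female nude mice, 6–8 weeks old. MDA-MB-231 cells (1.0 × 10^6 in PBS) were injected into the no. 3 mammary fat pad, and mice were randomized into 4 groups. Once tumors reached 80–100 mm3, mice received 10 or 15 mg/kg daily by intraperitoneal injection in DMSO vehicle. Tumor volume (0.5 × L × W2) and body weight were measured daily. Mean ± SEM.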

MDA-MB-231 [2] = experiment: Induction of apoptosis in human MDA-MB-231 cells assessed as live cells at 10 uM after 48 hrs by Annexin V-FITC/propidium iodide staining based flow cytometry (reference value: 90.35%); type: functional
MDA-MB-231 [3] = experiment: Induction of apoptosis in human MDA-MB-231 cells assessed as upregulation of cleaved PARP after 48 hrs by Western blot analysis; type: functional, cell-based
Summary of the method: (§1)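 MDA-MB-231 cells were exposed to DMSO or compound at several concentrations for 48 h, then lysed. Protein was measured by Bradford with a BSA standard. 40 μg total protein was run on SDS-PAGE and transferred to nitrocellulose, then blocked with 5% milk. Primary antibodies were applied overnight: Bcl-2 1:200, cleaved PARP 1:500, NF-κB 1:1000, Bax 1:1000, β-actin 1:2000. Detection was by ECL.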

MDA-MB-231 [4] = experiment: Inhibition of colony formation in human MDA-MB-231 cells after 2 weeks by crystal violet staining based assay; type: functional, cell-based
Summary of the method: (§2)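 Cells were seeded at 600 per well (MDA-MB-231) or 800 per well (MDA-MB-468, SK-BR3, MCF-7). After 24 h they were exposed to 1, 5, 10, 15 or 20 μM, or DMSO, with medium plus compound renewed every 72 h for 2 weeks. Wells were PBS-washed, stained with 0.01% crystal violet for 10 min, washed, dried and photographed.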

MDA-MB-231 [5] = experiment: Induction of apoptosis in human MDA-MB-231 cells after 48 hrs by Annexin V-FITC/propidium iodide staining based flow cytometry; type: functional, cell-based
MDA-MB-231 [6] = experiment: Induction of apoptosis in human MDA-MB-231 cells assessed as dead cells at 5 uM after 48 hrs by Annexin V-FITC/propidium iodide staining based flow cytometry (reference value: 1.5%); type: functional
MDA-MB-231 [7] = experiment: Induction of apoptosis in human MDA-MB-231 cells assessed as live cells at 15 uM after 48 hrs by Annexin V-FITC/propidium iodide staining based flow cytometry (reference value: 90.35%); type: functional
MDA-MB-231 [8] = experiment: Induction of apoptosis in human MDA-MB-231 cells assessed as live cells at 20 uM after 48 hrs by Annexin V-FITC/propidium iodide staining based flow cytometry (reference value: 90.35%); type: functional
[9] = Glutathione reactivity in pH 7.4 deuterated phosphate buffer assessed as reaction half life at 10 mg up to 120 mins in presence of 1.5 to 2 equiv of GSH by 1H NMR analysis; type: physicochemical; conditions: pH 7.4, 2 h
Summary of the method: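 Glutathione (1.5–2 equiv) was incubated with compound at 37°C in DMSO-d6 mixed with sodium phosphate buffer in D2O, pH 7.4. Reactivity was monitored by 1H NMR.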

MDA-MB-231 [10] = experiment: Induction of apoptosis in human MDA-MB-231 cells assessed as early apoptotic cells at 1 uM after 48 hrs by Annexin V-FITC/propidium iodide staining based flow cytometry (reference value: 1.85%); type: functional
MDA-MB-231 [11] = experiment: Induction of apoptosis in human MDA-MB-231 cells assessed as dead cells at 20 uM after 48 hrs by Annexin V-FITC/propidium iodide staining based flow cytometry (reference value: 1.5%); type: functional
MDA-MB-231 [12] = experiment: Antiproliferative activity against human MDA-MB-231 cells after 72 hrs by MTT assay; type: functional, cell-based
Summary of the method: (§3)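 MTT proliferation assay. Cells were seeded at 1 × 10^4 per well and exposed to DMSO or compound at 0.1, 0.33, 1.0, 3.3 and 10 μM for 72 h. MTT reagent was added, and OD at 560 nm was read after 1 h at 37°C. Each concentration was tested in quadruplicate wells.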

MCF-10A = experiment: Antiproliferative activity against human MCF10A cells up to 100 uM after 48 hrs by MTT assay
MDA-MB-231 [13] = experiment: Induction of apoptosis in human MDA-MB-231 cells assessed as late apoptotic cells at 5 uM after 48 hrs by Annexin V-FITC/propidium iodide staining based flow cytometry (reference value: 6.3%); type: functional
MDA-MB-231 [14] = experiment: Induction of apoptosis in human MDA-MB-231 cells assessed as live cells at 5 uM after 48 hrs by Annexin V-FITC/propidium iodide staining based flow cytometry (reference value: 90.35%); type: functional
MDA-MB-468 [15] = experiment: Inhibition of colony formation in human MDA-MB-468 cells after 2 weeks by crystal violet staining based assay; type: functional, cell-based; summary of the method: as §2
MDA-MB-231 [16] = experiment: Induction of apoptosis in human MDA-MB-231 cells assessed as dead cells at 10 uM after 48 hrs by Annexin V-FITC/propidium iodide staining based flow cytometry (reference value: 1.5%); type: functional
MDA-MB-231 [17] = experiment: Induction of apoptosis in human MDA-MB-231 cells assessed as dead cells at 1 uM after 48 hrs by Annexin V-FITC/propidium iodide staining based flow cytometry (reference value: 1.5%); type: functional
MDA-MB-231 [18] = experiment: Induction of apoptosis in human MDA-MB-231 cells assessed as early apoptotic cells at 10 uM after 48 hrs by Annexin V-FITC/propidium iodide staining based flow cytometry (reference value: 1.85%); type: functional
MDA-MB-231 [19] = experiment: Induction of apoptosis in human MDA-MB-231 cells assessed as late apoptotic cells at 1 uM after 48 hrs by Annexin V-FITC/propidium iodide staining based flow cytometry (reference value: 6.3%); type: functional
MDA-MB-231 [20] = experiment: Induction of apoptosis in human MDA-MB-231 cells assessed as early apoptotic cells at 5 uM after 48 hrs by Annexin V-FITC/propidium iodide staining based flow cytometry (reference value: 1.85%); type: functional
[21] = Glutathione reactivity in pH 7.4 deuterated phosphate buffer assessed as GSH adduct formation at 10 mg after 1 hr in presence of 1.5 to 2 equiv of GSH by HRMS analysis
SK-BR-3 [22] = experiment: Inhibition of colony formation in human SK-BR-3 cells after 2 weeks by crystal violet staining based assay; type: functional, cell-based; summary of the method: as §2
MDA-MB-231 [23] = experiment: Induction of apoptosis in human MDA-MB-231 cells assessed as early apoptotic cells at 20 uM after 48 hrs by Annexin V-FITC/propidium iodide staining based flow cytometry (reference value: 1.85%); type: functional
MDA-MB-231 [24] = experiment: Induction of apoptosis in human MDA-MB-231 cells assessed as late apoptotic cells at 20 uM after 48 hrs by Annexin V-FITC/propidium iodide staining based flow cytometry (reference value: 6.3%); type: functional
MDA-MB-231 [25] = experiment: Induction of apoptosis in human MDA-MB-231 cells assessed as reduction in Bcl2 to Bax ratio at 1 to 20 uM after 48 hrs by Western blot analysis; type: functional, cell-based; summary of the method: as §1
MDA-MB-468 [26] = experiment: Antiproliferative activity against human MDA-MB-468 cells after 72 hrs by MTT assay; type: functional, cell-based; summary of the method: as §3
MCF7 [27] = experiment: Antiproliferative activity against human MCF7 cells after 72 hrs by MTT assay; type: functional, cell-based; summary of the method: as §3
MDA-MB-231 [28] = experiment: Induction of apoptosis in human MDA-MB-231 cells assessed as late apoptotic cells at 15 uM after 48 hrs by Annexin V-FITC/propidium iodide staining based flow cytometry (reference value: 6.3%); type: functional
MCF7 [29] = experiment: Inhibition of colony formation in human MCF7 cells after 2 weeks by crystal violet staining based assay; type: functional, cell-based; summary of the method: as §2
MDA-MB-231 [30] = experiment: Induction of apoptosis in human MDA-MB-231 cells assessed as live cells at 1 uM after 48 hrs by Annexin V-FITC/propidium iodide staining based flow cytometry (reference value: 90.35%); type: functional
SK-BR-3 [31] = experiment: Antiproliferative activity against human SK-BR-3 cells after 72 hrs by MTT assay; type: functional, cell-based; summary of the method: as §3
MDA-MB-231 [32] = experiment: Induction of apoptosis in human MDA-MB-231 cells assessed as late apoptotic cells at 10 uM after 48 hrs by Annexin V-FITC/propidium iodide staining based flow cytometry (reference value: 6.3%); type: functional
MDA-MB-231 [33] = experiment: Induction of apoptosis in human MDA-MB-231 cells assessed as early apoptotic cells at 15 uM after 48 hrs by Annexin V-FITC/propidium iodide staining based flow cytometry (reference value: 1.85%); type: functional
MDA-MB-231 [34] = experiment: Downregulation of NF-kB p65 protein expression in human MDA-MB-231 cells after 48 hrs by Western blot analysis; type: functional, cell-based; summary of the method: as §1

C=CC(=O)N1CC12C(=O)[C@@]13[C@@H]4OC(C)(C)O[C@@]15OC[C@@]1([C@H]([C@@H]5O)C(C)(C)CC[C@@H]1O)[C@@H]3CC[C@H]42 (some centres not stated)
TGI (MDA-MB-231 [1]): Active
Activity (MDA-MB-231 [2]): 79.05%
Activity (MDA-MB-231 [3]): Dose-dependent effect
inhibition (MDA-MB-231 [4]): Active
Activity (MDA-MB-231 [5]): Dose-dependent effect
Activity (MDA-MB-231 [6]): 1.75%
Activity (MDA-MB-231 [7]): 70.25%
Activity (MDA-MB-231 [8]): 50.35%
t1/2 [9]: 30 to 60 min
Activity (MDA-MB-231 [10]): 2.5%
Activity (MDA-MB-231 [11]): 2.05%
Activity (MDA-MB-231 [12]): Dose-dependent effect
pIC50 (MDA-MB-231 [12]; MDA-MB-231, 72 h): 5.08
Activity (MCF-10A): Non-Toxic
Activity (MDA-MB-231 [13]): 6.7%
Activity (MDA-MB-231 [14]): 87.95%
inhibition (MDA-MB-468 [15]): Active
Activity (MDA-MB-231 [16]): 2.75%
Activity (MDA-MB-231 [17]): 1.95%
Activity (MDA-MB-231 [18]): 5.45%
Activity (MDA-MB-231 [19]): 6.05%
Activity (MDA-MB-231 [20]): 3.6%
Drug metabolism [21]: Metabolite detected
inhibition (SK-BR-3 [22]): Active
Activity (MDA-MB-231 [23]): 2.95%
Activity (MDA-MB-231 [24]): 44.65%
Activity (MDA-MB-231 [25]): Active
Activity (MDA-MB-468 [26]): Dose-dependent effect
Activity (MCF7 [27]): Dose-dependent effect
pIC50 (MCF7 [27]; MCF7, 72 h): 5.03
Activity (MDA-MB-231 [28]): 21.6%
inhibition (MCF7 [29]): Active
Activity (MDA-MB-231 [30]): 89.5%
Activity (SK-BR-3 [31]): Dose-dependent effect
Activity (MDA-MB-231 [32]): 12.75%
Activity (MDA-MB-231 [33]): 5.2%
Activity (MDA-MB-231 [34]): Dose-dependent effect
